High-throughput results from PubChem.
Hits are enriched below; roughly 2.3% of the tested compounds scored in any of these assays.
FN deposit inh – fibronectin deposition inhibition; AH1F fibroblasts, Alexa488-fibronectin deposition fluorescence, overnight; inhibition, % at 12.6 µM; 350,000 compounds, 0.086% hits; AID 743247;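 active means mean inhibition across replicates of 30% or more, regardless of how many single replicates reach that level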;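 further: positive control wells lacked labelled fibronectin entirely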
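Schedule: 1 h cell adhesion before compound, then overnight fibronectin incubation; test system: AH1F fibroblast monolayer depositing Alexa488-labelled fibronectin into matrix; quantity: 10000 AH1F cells per well; probe or stimulus: fluorescent fibronectin at 24 nM final; signal: fluorescence, ex 485 nm, em 525 nm; evaluation: percent inhibition as loss of matrix-bound fibronectin fluorescence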
EWS-Fli inh – blocks EWS/Fli oncoprotein-driven transcription; A673 NR0B1-luciferase reporter, viability-normalised; inhibition, % at 12.6 µM; 350,000 compounds, 0.67% hits;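 active means mean inhibition of at least 50% after viability correction, with every replicate also passing that limit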;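 further: firefly luciferase signal divided by Alamar Blue viability fluorescence both relative to DMSO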
LGR2 inh – inhibitors of bursicon-induced Drosophila LGR2 receptor cAMP signaling; inhibition, % at 9.99 µM; AID 720647; HEK293 LGR2, CRE-luciferase, bursicon-stimulated, 4 h; 380,000 compounds, 0.35% hits;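 active means drop in luminescence signal, shown as inhibition above about 50% in the replicate tests, limit read from the data, passing the limit was not always enough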;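 further: agonist challenge used bursicon conditioned medium at about half maximal strength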
TWEAK Fn14 block – inhibitors of TWEAK-Fn14 interaction signaling | TWEAK-stimulated Fn14 reporter cells, luciferase luminescence, 8 h | inhibition, % at 10 µM | 360,000 compounds, 2% hits | AID 1159606; in the data active means inhibition above about 50%
Xi reactivation – activators of X-chromosome reactivation in mouse fibroblasts; XiGFP mouse fibroblasts, % GFP-positive cells imaging, 3 d; cells co-treated with 5-aza-dC sensitizer; scaled so ellipticine positive control = 100%; activation, % at 7.58 µM; 360,000 compounds, 0.055% hits;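 active means mean normalized replicate activation at least 10% and every replicate at or above 10%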;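 further: 0% = median of on-plate neutral control wells and 100% = ellipticine 6 µM median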
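Material: XiGFP fibroblasts, SV40-immortalized. Buffer or medium: DMEM plus 5-aza-dC sensitizer. Compound: single concentration per compound, delivered by pin transfer. Times: 3 days compound exposure. Controls: ellipticine 6 µM.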
TROY NFkB inh – inhibitors of TROY-dependent NF-kB signaling | Q293 LMP1-TROYcd NF-kB luciferase reporter, 4 h | inhibition, % at 10 µM | 360,000 compounds, 0.98% hits;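 active means compounds whose plate-normalised and pattern-corrected inhibition of the luciferase reporter signal at the single screening dose is 50% or more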
* = called active by the depositor; ? = inconclusive; . = no result shown; ! = not active in a repeat.

SMILES	FN deposit inh	EWS-Fli inh	LGR2 inh	TWEAK Fn14 block	Xi reactivation	TROY NFkB inh
O=C(CC1CS(=O)(=O)CC1CC(=O)Nc1ccc2c(c1)OCCO2)Nc1ccc2c(c1)OCCO2 (stereo unspecified)	1.6	0.3	?	91.3*	0.3	-2.5
CNC(=O)c1ccsc1NC(=O)c1ccc2c(c1)CCCC2	0.2	-124.7	-102.4	-25.7	0.2	-38.2
O=C(C[C@H]1CC[C@@H]2NC[C@@H](O)COC[C@H]2O1)NCc1ccc(Oc2ccccc2)cc1	2.1	7.0	-4.0	.	0.1	.
CC(=O)c1ccc(NC(=S)Nc2ccc(N3CCOCC3)cc2)cc1	.	-10.9	6.2	37.7	0.6	51.3*
COc1ccccc1NC(=O)CSc1nc2n[nH]c(C)c2c(=N)n1-c1ccccc1Cl	.	.	.	62.1*	.	24.6
COc1cccc(S(=O)(=O)N[C@H]2CC[C@@H](CC(=O)NCc3ccccc3)O[C@H]2CO)c1	.	-3.8	-23.4	.	0.0	.
Cc1c(C(=O)NCc2ccc(Cl)c(Cl)c2)sc(=O)n1Cc1ccc(S(=O)(=O)N(C)C)cc1	3.8	12.1	-6.6	66.8*	-0.1	39.0
CC(C(=O)O)c1ccc(N2Cc3ccccc3C2=O)cc1 (stereo unspecified)	-2.0	50.8*	.	69.8*	-0.1	8.5
COC(=O)C1=C(C(=O)OC)[C@@H]2N(Cc3ccccc3)c3ccccc3[C@@]23C[C@@H](C(=O)OC)N(C(C)=O)C3=N1	0.5	7.6	23.7	17.0	0.0	10.1
CCC(=O)N1[C@@H]2c3cccc(=O)n3C[C@@H]2[C@@H](CO)[C@@H]1C(=O)N1CCc2ccccc2C1	.	2.3	-5.8	.	0.1	.
O[C@H]1C[C@H](c2ccccc2)N(CC2CCCCC2)C[C@@H]1n1cc(C2CC2)nn1	.	-16.8	17.8	64.1*	0.1	-19.2
c1ccc2c(-c3cncc4ccccc34)cncc2c1	-2.2	-10.0	13.8	54.4*	0.4	34.2
O=C1CCCC2=C1C1(CCCC1)N=C(Nc1nc3cc(-c4ccccc4)ccc3o1)N2	3.0	-16.2	-20.3	64.3*	-0.2	-12.0
CCC(=O)Nc1ccc2c(c1)C(=O)N(C)C[C@@H](OC)[C@H](C)CN(Cc1ccccc1C(=O)O)[C@H](C)CO2	-7.6	-3.1	-16.3	.	-0.3	.
C[C@H](NC(=O)c1nc[nH]c1C(=O)NCc1ccc(CNC(=O)OC(C)(C)C)cc1)C(=O)OCc1ccccc1	1.7	-8.2	7.3	-0.6	0.0	57.0*
O=C1C=CC2=C3c4cc(O)c(O)cc4CC3(O)COC2=C1O (stereo unspecified)	.	-2.2	5.4	86.0*	.	-0.5
CCOC(=O)c1cnc(SC)nc1Oc1cccc(NS(=O)(=O)c2ccccc2)c1	5.8	.	.	54.6*	.	-10.2
Cc1ccccc1/C=N/NC(=O)CSc1nc2ccccc2o1	0.9	.	-35.0	65.0*	0.1	48.4
COc1cc(CNc2ncnc3c2ncn3[C@H]2CN(Cc3ccc(-c4ccccc4)cc3)C[C@@H](CO)O2)cc(OC)c1OC	5.1	35.0	15.0	68.8*	-0.1	44.8
O=C(C[C@H]1C=C[C@H](NC(=O)C2CCOCC2)[C@@H](CO)O1)NCc1ccccc1Cl	.	-1.6	10.3	.	-0.2	.
O=C(NCCc1ccccc1)[C@@H]1[C@@H](CO)[C@@H]2Cn3c(cccc3=O)[C@H]1N2CC1CC1	.	-7.2	-6.0	.	0.5	.
CCC(=O)N1CC2(CCN(Cc3cccnc3)CC2)c2c(n(C)c3cc(OC)ccc23)[C@H]1CO	.	-8.9	-13.9	.	0.1	.
Cc1ccccc1-c1ccc2c(c1)O[C@@H](CN(C)CC1CC1)[C@@H](C)CN([C@H](C)CO)S2(=O)=O	11.7	3.1	-4.0	.	-0.2	.
CCc1ccc(-c2cc(C(=O)Nn3cnnc3)c3ccccc3n2)cc1	.	77.6*	8.0	58.7*	.	-2.1
Cc1nc(CCNC(=O)C2CCC(=O)N(CCc3cccc(F)c3)C2)sc1C (stereo unspecified)	1.9	2.7	-0.9	6.1	0.3	-1.2
SMILES	FN deposit inh	EWS-Fli inh	LGR2 inh	TWEAK Fn14 block	Xi reactivation	TROY NFkB inh
O=C(Oc1ccc(/C=N/n2cnnc2)cc1)c1cccc([N+](=O)[O-])c1	10.9	-1.1	72.7*	10.3	0.0	55.6*
C[C@H](CO)N1C[C@H](C)[C@H](CN(C)Cc2ccccn2)Oc2ncc(-c3ccc(C#N)cc3)cc2C1=O	6.5	-5.1	-6.0	.	-0.2	.
CN(c1cccc(NC(=O)c2ccc(N(C)S(=O)(=O)c3ccccc3)cc2)c1)S(C)(=O)=O	7.0	2.9	18.7	41.7	0.1	31.3
COc1cc2cc(-c3ccc(OC)c(OC)c3C)nc(N)c2cc1OC	-12.5	51.8*	0.2	-11.7	0.5	13.0
CC(C)=CCC/C(C)=C/CNC(=O)CC1C[C@H](C(=O)N(C(C)C)C(C)C)[C@@]2(C)c3[nH]c4ccccc4c3CCN2C1=O (stereo partly specified)	-3.4	3.5	-2.7	37.3	-0.1	-5.7
O=C(CN1CCOCC1)N[C@H]1CC[C@H](CCNC(=O)C2CCCC2)O[C@@H]1CO	-1.8	2.7	-0.8	.	0.0	.
COCC(=O)N1[C@@H](CO)[C@H](c2ccccc2)C12CN(C(=O)c1cccnc1)C2	.	.	.	.	0.2	.
C[C@H](NC(=O)C[C@H]1C=C[C@@H](NC(=O)Cc2ccccn2)[C@H](CO)O1)c1ccccc1	-5.3	.	10.3	.	0.1	.
CCC(=O)N1CC2(C1)[C@@H](c1ccccc1)[C@@H](CO)N2Cc1cc(F)ccc1F	.	5.3	-1.9	.	0.2	.
O=C(N/N=C/c1cccs1)c1n[nH]c2c1CCC2	8.4	.	?	57.2*	0.4	18.7
O=S(=O)(NCC[C@H]1CC[C@@H](NS(=O)(=O)c2cccc(F)c2)[C@@H](CO)O1)c1cccc(F)c1	.	-1.1	-20.6	.	-0.6	.
CC1CCN(c2c(NCc3ccc(C(=O)N(C)C4CCCCC4)cc3)c(=O)c2=O)CC1	-3.9	0.7	-0.3	-9.4	0.0	-19.9
O=C(/C=C/c1ccccc1)N1CCN(CC(O)COc2ccccc2)CC1 (stereo unspecified)	.	.	.	5.1	.	53.9*
CO[C@@H]1CN(C)C(=O)c2cc(NS(C)(=O)=O)ccc2OC[C@H](C)N(C(=O)NC(C)C)C[C@H]1C	.	-1.2	8.6	.	-0.2	.
Cc1cc2oc(=O)cc(Cn3ncc(Cl)c(Cl)c3=O)c2cc1Cl	.	.	.	79.8*	.	82.6*
Cc1ccc(S(=O)(=O)N(C)C[C@H]2Oc3ccc(NC(=O)Nc4ccccc4)cc3CC(=O)N([C@H](C)CO)C[C@@H]2C)cc1	.	-2.2	3.4	.	23.3*	.
O=C(CN(Cc1ccccc1)C(=O)CCl)c1cccc(Br)c1	-2.7	49.5	24.6	66.2*	0.0	5.4
CCCNC(=O)N(Cc1cccnc1)C[C@H]1N[C@H](CO)[C@@H]1c1ccccc1	3.4	.	6.1	.	0.3	.
Oc1ccc(O)c(Cc2nc3ccccc3s2)c1	.	49.8	32.1	35.2	0.0	63.2*
O=[N+]([O-])c1ccc(N/N=C\c2cccn2-c2ccccc2)nc1	.	.	-8.6	51.8*	.	-30.0
Cc1nc2c(ccc3nc(NC(=O)C(c4ccccc4)c4ccccc4)sc32)s1	4.1	12.5	-22.8	75.1*	0.0	29.6
C[C@@H](NC(=O)C[C@@H]1C=C[C@@H](NC(=O)Cc2ccccn2)[C@@H](CO)O1)c1ccccc1	-14.3	.	-1.9	.	0.2	.
O=C(O)/C=C/C(=O)N1CCN(c2ccccc2F)CC1	-1.3	-32.0	-1.0	11.4	0.1	74.5*
